Hits are enriched below; roughly 4.1% of the tested compounds scored in any of these assays.
KCNQ1 block: blocks the human KCNQ1 potassium channel. actives 1.3% (n = 310,000). P51787. AID 2642. B-score at 10 µM. CHO-K1 KCNQ1, FluxOR thallium flux fluorescence; stronger effect = higher value;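 active = compounds whose thallium flux B-score, printed positive for inhibition, exceeds three library SD while starting fluorescence stays within three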;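 also: channel opened by potassium depolarization with thallium stimulus after 20 min compound exposure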
Target sequence (P51787 whole entry, looked up): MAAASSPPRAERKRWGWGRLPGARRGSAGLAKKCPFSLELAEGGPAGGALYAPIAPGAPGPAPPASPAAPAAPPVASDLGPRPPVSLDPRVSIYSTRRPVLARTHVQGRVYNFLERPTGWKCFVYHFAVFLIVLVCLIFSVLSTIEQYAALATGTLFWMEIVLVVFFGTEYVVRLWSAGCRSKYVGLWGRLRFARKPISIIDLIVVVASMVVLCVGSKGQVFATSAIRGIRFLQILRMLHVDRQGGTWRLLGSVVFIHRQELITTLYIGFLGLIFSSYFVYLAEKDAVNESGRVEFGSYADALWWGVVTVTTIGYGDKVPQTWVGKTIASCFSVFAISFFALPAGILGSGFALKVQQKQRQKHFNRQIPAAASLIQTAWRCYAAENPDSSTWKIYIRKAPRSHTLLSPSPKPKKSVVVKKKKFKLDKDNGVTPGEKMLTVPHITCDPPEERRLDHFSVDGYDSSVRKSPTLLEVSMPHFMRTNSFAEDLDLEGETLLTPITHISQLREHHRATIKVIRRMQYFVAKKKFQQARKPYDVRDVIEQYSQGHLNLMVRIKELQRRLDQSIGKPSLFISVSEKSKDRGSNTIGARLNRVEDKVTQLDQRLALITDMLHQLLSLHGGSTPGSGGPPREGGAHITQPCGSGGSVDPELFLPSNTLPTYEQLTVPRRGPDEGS
KCNK3 block: human KCNK3 channel inhibition, primary screen. CHO-KCNK3 thallium flux, FluxOR fluorescence; stronger effect = lower value. B-score at 10 µM. O14649. actives 0.84% (n = 340,000). AID 602410;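 active = B-score under library mean minus 4 SD, starting fluorescence ratio at most library mean plus 5 SD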;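 also: more negative B-score means stronger inhibition of thallium flux through KCNK3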
KCNK9 block: inhibitors of human KCNK9 two-pore domain potassium channel. B-score at 10 µM. HEK293 KCNK9, FluxOR thallium flux fluorescence; stronger effect = lower value. actives 1.2% (n = 310,000);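 active = ratio B-score over 3 SD below the library mean, with starting fluorescence within 5 SD of its mean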;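 also: negative B-score means less thallium flux so channel inhibition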
hERG protect: compounds protecting human hERG from proarrhythmic drug block; Q12809; CHO-hERG, FluxOR thallium flux, dofetilide IC70 present; activation (rescue from dofetilide block), less the hit threshold, % at 10 µM; actives 0.51% (n = 310,000); AID 1511;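 active = activation above the mean of controls blocked by dofetilide plus 5 SD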;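 also: thallium influx through hERG after potassium depolarization seen as dye fluorescence rise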
KCC2 mod: modulates chloride dependent transport by human KCC2. actives 2.2% (n = 190,000). AID 1456. Q9H2X9. KCC2 cells, thallium flux FluoZin-2 fluorescence. B-score of Tl+ flux slope (higher = more flux/activation; lower = inhibition) at 10 µM;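 active = thallium flux slope and its plate-corrected score both differing from the plate sample mean at a set confidence after two filtering rounds, in either direction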;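 also: slope of fluorescence scaled to starting intensity during 10 to 20 s after thallium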
KCNQ1 pot: potentiates or activates the human KCNQ1 potassium channel | AID 2648 | actives 0.35% (n = 310,000) | P51787 | B-score at 10 µM | CHO-K1 KCNQ1, thallium flux FluxOR fluorescence; stronger effect = higher value;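 active = fluorescence ratio B-score, a plate-corrected score, at least three library SD, with initial intensity B-score within 5 SD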
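Test system: CHO-K1 cells stably expressing KCNQ1 / Medium: assay buffer / Also added: depolarizing K+/Tl+ stimulus, K2SO4 and Tl2SO4 each 12.5 mM in 5x stock / Incubation: 90 min dye loading and 20 min compound exposure, both at room temperature / Signal: thallium influx via FluxOR fluorescence, kinetic imaging / Evaluation: B score of baseline-normalized fluorescence ratio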
KCNK3 inh conf: human KCNK3 channel inhibition, confirmation assay | shares compounds with KCNK3 block | CHO-KCNK3 thallium flux, FluxOR fluorescence; 0% buffer, 100% carvedilol maximal block | ratio percent of control, % at 10 µM | actives 99% (n = 2,400);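 active = ratio percent of control, averaged over triplicates, above buffer control mean plus 5 SD, cut at about 64% in these data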;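 also: ratio is the fluorescence rise from min to max over baseline after thallium stimulus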
KCNK3 noninduced: activity in cells without induced KCNK3 expression; non-induced KCNK3 parental cells, FluxOR thallium flux; stronger effect = lower value; actives 40% (n = 2,400); shares compounds with KCNK3 block; thallium flux ratio (lower = more inhibition) at 10 µM;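 active = thallium flux ratio, averaged over three wells, more than 5 SD below the buffer control mean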;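 also: host cells are CHO cells without KCNK3 induction; ratio is peak minus trough fluorescence over baseline then normalized to buffer controls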
Starred values were filed as active, the others as inactive; i = inactive; x = not tested or not shown.

SMILES	KCNQ1 block	KCNK3 block	KCNK9 block	hERG protect	KCC2 mod	KCNQ1 pot	KCNK3 inh conf	KCNK3 noninduced
CC(=O)N1CCN(c2nc(-c3cccs3)nc3ccccc23)CC1	i	i	i	-20	-2.6	i	x	x
Nc1ccc(Cl)c(-c2nc3ncccc3o2)c1	i	-11*	i	-4	x	i	88*	i
COc1ccc2c(c1)C(c1cccs1)=NNC(c1ccncc1)=N2	i	-8.8*	i	-9	0.086	i	66*	i
COc1ccc(NC(=O)c2ccco2)c(OC)c1	i	i	i	-7	-1.6	i	x	x
CN1CCSc2ccc(C(=O)NCc3cccc(Br)c3)cc21	i	-14*	i	-14	x	i	120*	0.16*
Cc1ccccc1-n1nnnc1SCc1csc(-c2ccccc2)n1	i	-11*	i	-13	-1.7	i	105*	i
CCCCNc1oc(-c2cccs2)nc1S(=O)(=O)c1ccccc1	i	-9.5*	i	-10	-0.011	i	127*	0.13*
COc1ccc2c(-c3ccc(S(N)(=O)=O)cc3)c(-c3ccc(S(C)(=O)=O)cc3)sc2c1	x	i	x	x	x	x	x	x
COc1ccc(CN2CCN(CCc3ccccc3)C(CCO)C2)c(Cl)c1OC (stereo not drawn)	i	-9.9*	i	-3	x	i	85*	i
CCC(C)C(NC(=O)C(N)CC(C)C)C(=O)NC(CCC(=O)OCc1ccccc1)C(N)=O (stereo not drawn)	i	i	i	-9	1.2	i	x	x
CCCCCCCCC(=O)Nc1cc(C)ccc1OC	i	-11*	i	-13	-0.67	i	103*	i
COc1ccccc1C=C1SC(=S)NC1=O	x	i	x	x	x	x	x	x
COC(=O)CSc1nc(NCc2ccccc2)nc(N(C)C)n1	i	i	i	0	-0.3	i	x	x
Cc1ccc(-c2c(C(=O)N/N=C/c3ccc(OC(C)C)cc3)nnn2-c2nonc2N)cc1	i	i	i	-3	x	i	x	x
O=[N+]([O-])c1ccc(/C=C/c2ccc3ccccc3n2)cc1	i	-9.2*	i	-4	0.17	i	94*	i
CCOC(=O)c1cc2c(=O)[nH]ccc2nc1C(F)(F)F	i	i	i	-13	-0.12	i	x	x
COc1ccccc1CN(C)C(=O)c1cc(-c2cccs2)nc2ccccc12	i	-13*	i	-14	x	i	119*	0.14*
Cc1nc(NC(=O)CC(C)C)sc1-c1csc(Nc2ccc(Cl)cc2Cl)n1	i	i	i	-14	0.98	i	x	x
CCOc1ccccc1NC(=O)C(NCCc1ccc(OC)cc1)c1ccccc1 (stereo not drawn)	6*	-10*	i	-6	x	i	132*	0.13*
CC(=O)c1ccc(NC(=O)C2CCN(S(=O)(=O)c3ccc4c(c3)N(C(C)=O)CCO4)CC2)cc1	i	i	i	-8	x	i	x	x
CCC(C)Sc1nc(O)c(Cc2ccccc2)c(=O)[nH]1 (stereo not drawn)	i	i	i	-11	0.16	i	x	x
CC(=O)c1c(C)[nH]c(C(=O)OCC(=O)Nc2ccc(Cl)c(S(=O)(=O)N(C)C)c2)c1C	i	i	i	-6	-0.71	i	x	x
COc1ccc(OC)c(NC(=O)CN2C(=O)C(=O)N(Cc3ccccc3)C2=O)c1	x	i	x	x	x	x	x	x
O=C(CN1CCCN(S(=O)(=O)c2ccc(F)cc2)CC1)Nc1cccc(F)c1	i	-12*	-6.7*	-7	x	i	92*	i
Cc1cc(C(=O)Cn2nnc3ccccc3c2=O)c(C)n1Cc1cccs1	i	-9.1*	i	-2	-1.6	i	111*	i
Cc1cccc(OCc2nc(C#N)c(NCc3ccc4c(c3)OCO4)o2)c1	i	-11*	i	-11	x	i	138*	0.1*
Cc1ccc(S(=O)(=O)N2CCN(C(=O)c3c(-c4ccccc4)noc3C)CC2)cc1	i	i	i	-5	x	i	x	x

Compound activity as filed in PubChem.
